Measurements as given in ChEMBL document CHEMBL2016555, “4-Methoxy-N-[2-(trifluoromethyl)biphenyl-4-ylcarbamoyl]nicotinamide: A Potent and Selective Agonist of S1P1” (ACS Med Chem Lett, 2011).
In brackets after ≈: the same amount, converted by molar mass. Blank lines part the entries; values can stand above or below the compound they belong to.

Assays:
[1] = molecular target: T1, Sphingosine 1-phosphate receptor 5 (Homo sapiens, UniProt Q9H228); experiment: Agonist activity at human S1P5 expressed in CHO-K1 cells coexpressing Gq/i5 assessed as calcium mobilization-induced bioluminescence change measured for 90 secs by fluorimetry; assay type: functional, cell-based
T1 sequence (Q9H228 whole entry): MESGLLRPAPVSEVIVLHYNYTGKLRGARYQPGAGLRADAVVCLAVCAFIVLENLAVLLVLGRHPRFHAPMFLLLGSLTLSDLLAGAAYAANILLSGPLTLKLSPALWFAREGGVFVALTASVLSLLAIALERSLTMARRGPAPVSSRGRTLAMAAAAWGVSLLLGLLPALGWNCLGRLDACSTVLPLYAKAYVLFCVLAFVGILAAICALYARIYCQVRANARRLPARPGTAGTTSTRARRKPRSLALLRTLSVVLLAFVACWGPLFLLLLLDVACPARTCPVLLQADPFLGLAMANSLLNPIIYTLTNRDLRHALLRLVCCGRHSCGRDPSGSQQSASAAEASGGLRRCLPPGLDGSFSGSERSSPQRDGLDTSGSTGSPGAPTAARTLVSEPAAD
Outline: (§1)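 CHO-K1 cells expressing the human S1P receptor subtype plus chimeric Gq/i5; Ca2+ mobilization measured; efficacy relative to S1P at 0.20 μM; compounds not reaching >10% of control activity reported as > highest concentration tested.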

[2] = AUC (0 to 48 hrs) in Sprague-Dawley rat at 1 mg/kg, iv; assay type: ADME, organism-based; design: time < 48 hr, dose 1 mg/kg, route intravenous; conditions: plasma
[3] = Half life in Sprague-Dawley rat at 1 mg/kg, iv; assay type: ADME, organism-based; design: dose 1 mg/kg, route intravenous; conditions: in vivo
Rattus norvegicus [4] = experiment: Toxicity in Sprague-Dawley rat assessed as increase in bilirubin level at 50 mg/kg, po administered qd for 4 days; assay type: organism-based; design: dose 50 mg/kg, route oral; conditions: in vivo, 96 h
Outline: (§2)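 Male Sprague-Dawley rats, N = 3/group, dosed orally once daily for 4 days at 50 or 200 mg/kg. Endpoints were mortality, clinical signs, body weight, and clinical chemistry including total bilirubin and cholesterol.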

[5] = AUC (0 to 48 hrs) in Sprague-Dawley rat at 3 mg/kg, po; assay type: ADME, organism-based; design: time < 48 hr, dose 3 mg/kg, route oral; conditions: plasma
Rattus norvegicus [6] = experiment: Toxicity in Sprague-Dawley rat assessed as increase in cholesterol level at 200 mg/kg, po administered qd for 4 days; assay type: organism-based; design: dose 200 mg/kg, route oral; conditions: in vivo, 96 h; outline: as §2
[7] = molecular target: T1, Sphingosine 1-phosphate receptor 5; experiment: Agonist activity at human S1P5 expressed in CHO-K1 cells coexpressing Gq/i5 assessed as calcium mobilization-induced bioluminescence change measured for 90 secs by fluorimetry relative to S1P; assay type: functional, cell-based; outline: as §1
Rattus norvegicus [8] = experiment: Immunosuppressive activity in Lewis rat assessed as change in peripheral lymphocyte count at 1 mg/kg, po after 24 hrs relative to vehicle treated control; assay type: functional
Outline: (§3)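 Female Lewis rats (N = 5/group) given one oral dose of 1 mg/kg (20% captisol, 1% HPMC, 1% pluronic F68, pH 2.1 with MSA); blood lymphocyte count and total plasma compound measured at 24 h; POC vs vehicle, ANOVA/Dunnett's test.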

Cytochrome P450 2D6 = Cytochrome P450 2D6 (Homo sapiens, UniProt P10635); experiment: Inhibition of human CYP2D6; assay type: ADME
Chain of Cytochrome P450 2D6 (P10635 whole entry): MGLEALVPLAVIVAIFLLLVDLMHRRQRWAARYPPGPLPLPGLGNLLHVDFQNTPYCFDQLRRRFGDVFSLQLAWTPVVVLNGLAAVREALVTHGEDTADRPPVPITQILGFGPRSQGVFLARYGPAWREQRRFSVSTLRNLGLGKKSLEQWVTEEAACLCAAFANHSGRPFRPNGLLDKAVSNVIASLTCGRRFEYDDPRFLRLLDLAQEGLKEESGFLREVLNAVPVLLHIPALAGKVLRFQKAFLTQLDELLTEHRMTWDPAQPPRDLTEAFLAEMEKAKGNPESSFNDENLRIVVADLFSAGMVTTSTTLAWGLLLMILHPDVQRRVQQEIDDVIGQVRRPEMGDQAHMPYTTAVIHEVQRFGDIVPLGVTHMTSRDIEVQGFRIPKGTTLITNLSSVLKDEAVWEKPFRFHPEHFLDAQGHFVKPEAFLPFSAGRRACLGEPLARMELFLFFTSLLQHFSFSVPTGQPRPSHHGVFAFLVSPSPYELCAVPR

Rattus norvegicus [9] = experiment: Toxicity in Sprague-Dawley rat assessed as mortality at 50 mg/kg, po administered qd for 4 days; assay type: organism-based; design: dose 50 mg/kg, route oral; conditions: in vivo, 96 h; outline: as §2
[10] = Clearance in Sprague-Dawley rat at 1 mg/kg, iv; assay type: ADME, organism-based; design: dose 1 mg/kg, route intravenous; conditions: in vivo
Rattus norvegicus [11] = experiment: Toxicity in Sprague-Dawley rat assessed as adverse clinical signs at 200 mg/kg, po administered qd for 4 days; assay type: organism-based; design: dose 200 mg/kg, route oral; conditions: in vivo, 96 h; outline: as §2
[12] = molecular target: T2, Sphingosine 1-phosphate receptor 4 (Homo sapiens, UniProt O95977); experiment: Agonist activity at human S1P4 expressed in CHO-K1 cells coexpressing Gq/i5 assessed as calcium mobilization-induced bioluminescence change after measured for 90 secs by fluorimetry; assay type: functional, cell-based
T2 sequence (O95977 whole entry): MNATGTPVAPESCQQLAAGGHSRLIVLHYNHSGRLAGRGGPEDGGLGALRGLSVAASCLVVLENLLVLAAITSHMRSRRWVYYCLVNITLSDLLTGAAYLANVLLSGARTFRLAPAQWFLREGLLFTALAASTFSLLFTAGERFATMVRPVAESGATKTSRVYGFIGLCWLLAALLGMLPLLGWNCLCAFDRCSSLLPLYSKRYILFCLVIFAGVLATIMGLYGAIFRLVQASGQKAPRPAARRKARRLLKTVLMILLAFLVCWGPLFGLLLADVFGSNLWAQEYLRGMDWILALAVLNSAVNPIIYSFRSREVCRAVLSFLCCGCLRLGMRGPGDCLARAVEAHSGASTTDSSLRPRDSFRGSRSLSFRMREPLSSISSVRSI

[13] = Intrinsic clearance in rat liver microsomes after 30 mins; assay type: ADME, Microsome; conditions: read-out: CLH
Rattus norvegicus [14] = experiment: Toxicity in Sprague-Dawley rat assessed as clinical signs at 50 mg/kg, po administered qd for 4 days; assay type: organism-based; design: dose 50 mg/kg, route oral; conditions: in vivo, 96 h; outline: as §2
Rattus norvegicus [15] = experiment: Toxicity in Sprague-Dawley rat assessed as weight loss at 200 mg/kg, po administered qd for 4 days; assay type: organism-based; design: dose 200 mg/kg, route oral; conditions: in vivo, 96 h; outline: as §2
PXR (NR1I2) = molecular target: T3, PXR (NR1I2) (Homo sapiens, UniProt O75469); experiment: Induction of human PXR at 10 uM relative to control; conditions: read-out: Activity
T3 sequence (O75469 whole entry): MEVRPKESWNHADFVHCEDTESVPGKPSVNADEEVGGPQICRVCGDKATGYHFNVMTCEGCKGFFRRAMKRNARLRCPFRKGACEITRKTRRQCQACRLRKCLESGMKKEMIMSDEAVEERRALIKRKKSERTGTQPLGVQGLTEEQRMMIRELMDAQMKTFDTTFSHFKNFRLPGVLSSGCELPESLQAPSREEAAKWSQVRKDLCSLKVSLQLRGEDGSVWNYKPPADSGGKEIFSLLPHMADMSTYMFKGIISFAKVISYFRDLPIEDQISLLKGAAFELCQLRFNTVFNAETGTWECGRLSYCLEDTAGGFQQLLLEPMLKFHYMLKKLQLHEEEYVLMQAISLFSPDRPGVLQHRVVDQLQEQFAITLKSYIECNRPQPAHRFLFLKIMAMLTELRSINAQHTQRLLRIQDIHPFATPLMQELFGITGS

[16] = molecular target: Sphingosine 1-phosphate receptor 3 (Homo sapiens, UniProt Q99500); experiment: Agonist activity at human S1P3 expressed in CHO-K1 cells coexpressing Gq/i5 assessed as intracellular calcium release by fluorimetry; assay type: functional, cell-based; outline: as §1
Chain of Sphingosine 1-phosphate receptor 3 (Q99500 whole entry): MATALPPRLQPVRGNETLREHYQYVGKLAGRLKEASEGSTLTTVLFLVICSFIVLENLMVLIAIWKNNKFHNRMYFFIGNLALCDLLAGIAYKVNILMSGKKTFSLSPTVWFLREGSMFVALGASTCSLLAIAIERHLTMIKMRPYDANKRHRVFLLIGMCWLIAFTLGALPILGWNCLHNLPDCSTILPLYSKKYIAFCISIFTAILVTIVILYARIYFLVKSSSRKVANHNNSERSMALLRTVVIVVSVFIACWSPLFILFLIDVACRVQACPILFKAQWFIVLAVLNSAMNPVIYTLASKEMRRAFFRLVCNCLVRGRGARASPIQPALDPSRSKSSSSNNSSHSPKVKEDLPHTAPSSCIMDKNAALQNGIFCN

Rattus norvegicus [17] = experiment: Toxicity in Sprague-Dawley rat assessed as increase in bilirubin level at 200 mg/kg, po administered qd for 4 days; assay type: organism-based; design: dose 200 mg/kg, route oral; conditions: in vivo, 96 h; outline: as §2
[18] = Plasma concentration in Lewis rat at 3 mg/kg, po at 24 hrs; assay type: ADME, organism-based; design: dose 3 mg/kg, route oral
Outline: (§4)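 Female Lewis rats dosed orally once at 0.30, 1.0 or 3.0 mg/kg (N = 5; 3.0 mg/kg group N = 3) in 20% HPBCD, 1% HPMC, 1% pluronic F68, pH 2.1 with MSA; blood lymphocytes and plasma concentration at 24 h; ANOVA/Dunnett's vs vehicle.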

Rattus norvegicus [19] = experiment: Toxicity in Sprague-Dawley rat assessed as weight loss at 50 mg/kg, po administered qd for 4 days; assay type: organism-based; design: dose 50 mg/kg, route oral; conditions: in vivo, 96 h; outline: as §2
[20] = molecular target: T4, Sphingosine 1-phosphate receptor 1 (Homo sapiens, UniProt P21453); experiment: Agonist activity at human S1P1 expressed in U2OS cells coexpressing eGFP assessed as receptor internalization after 1 hr by microscopic analysis relative to 1-(4-(6-benzylbenzofuran-2-yl)-3-fluorobenzyl)azetidine-3-carboxylic acid; assay type: functional, cell-based
T4 sequence (P21453 whole entry, the tested form may be a part): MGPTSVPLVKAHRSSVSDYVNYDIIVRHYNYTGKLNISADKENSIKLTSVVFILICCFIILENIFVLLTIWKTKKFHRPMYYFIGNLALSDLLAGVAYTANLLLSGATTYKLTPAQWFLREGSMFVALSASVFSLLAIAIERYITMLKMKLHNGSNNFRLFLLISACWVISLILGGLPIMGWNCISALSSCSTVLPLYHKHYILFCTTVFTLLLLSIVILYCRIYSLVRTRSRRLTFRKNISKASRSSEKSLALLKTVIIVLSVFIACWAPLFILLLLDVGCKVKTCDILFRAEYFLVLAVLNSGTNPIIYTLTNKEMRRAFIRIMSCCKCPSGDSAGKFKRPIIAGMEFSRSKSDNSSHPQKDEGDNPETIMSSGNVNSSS
Outline: (§5)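 Human S1P1–eGFP fusion protein expressed in U2OS cells; agonism read as receptor internalization; EC50 derived, efficacy expressed relative to 1-(4-(6-benzylbenzofuran-2-yl)-3-fluorobenzyl)azetidine-3-carboxylic acid at 1.0 μM.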

Rattus norvegicus [21] = experiment: Immunosuppressive activity in po dosed Lewis rat assessed as change in peripheral lymphocyte count after 24 hrs relative to vehicle treated control; assay type: functional, organism-based; outline: as §4
Rattus norvegicus [22] = experiment: Immunosuppressive activity in po dosed Lewis rat assessed as change in peripheral lymphocyte count at 3 mg/kg, po after 24 hrs relative to vehicle treated control; assay type: functional; outline: as §4
[23] = Plasma protein binding in Sprague-Dawley rat in vitro by ultracentrifugation; conditions: read-out: PPB (converted)
[24] = Volume of distribution at steady state in Sprague-Dawley rat at 1 mg/kg, iv; assay type: ADME, organism-based; design: dose 1 mg/kg, route intravenous; conditions: in vivo, read-out: Vdss
[25] = Bioavailability in Sprague-Dawley rat at 3 mg/kg, po and 1 mg/kg, iv; assay type: ADME, organism-based; conditions: in vivo
[26] = molecular target: Voltage-gated inwardly rectifying potassium channel KCNH2 (Homo sapiens, UniProt Q12809); experiment: Inhibition of human ERG
Chain of Voltage-gated inwardly rectifying potassium channel KCNH2 (Q12809 whole entry): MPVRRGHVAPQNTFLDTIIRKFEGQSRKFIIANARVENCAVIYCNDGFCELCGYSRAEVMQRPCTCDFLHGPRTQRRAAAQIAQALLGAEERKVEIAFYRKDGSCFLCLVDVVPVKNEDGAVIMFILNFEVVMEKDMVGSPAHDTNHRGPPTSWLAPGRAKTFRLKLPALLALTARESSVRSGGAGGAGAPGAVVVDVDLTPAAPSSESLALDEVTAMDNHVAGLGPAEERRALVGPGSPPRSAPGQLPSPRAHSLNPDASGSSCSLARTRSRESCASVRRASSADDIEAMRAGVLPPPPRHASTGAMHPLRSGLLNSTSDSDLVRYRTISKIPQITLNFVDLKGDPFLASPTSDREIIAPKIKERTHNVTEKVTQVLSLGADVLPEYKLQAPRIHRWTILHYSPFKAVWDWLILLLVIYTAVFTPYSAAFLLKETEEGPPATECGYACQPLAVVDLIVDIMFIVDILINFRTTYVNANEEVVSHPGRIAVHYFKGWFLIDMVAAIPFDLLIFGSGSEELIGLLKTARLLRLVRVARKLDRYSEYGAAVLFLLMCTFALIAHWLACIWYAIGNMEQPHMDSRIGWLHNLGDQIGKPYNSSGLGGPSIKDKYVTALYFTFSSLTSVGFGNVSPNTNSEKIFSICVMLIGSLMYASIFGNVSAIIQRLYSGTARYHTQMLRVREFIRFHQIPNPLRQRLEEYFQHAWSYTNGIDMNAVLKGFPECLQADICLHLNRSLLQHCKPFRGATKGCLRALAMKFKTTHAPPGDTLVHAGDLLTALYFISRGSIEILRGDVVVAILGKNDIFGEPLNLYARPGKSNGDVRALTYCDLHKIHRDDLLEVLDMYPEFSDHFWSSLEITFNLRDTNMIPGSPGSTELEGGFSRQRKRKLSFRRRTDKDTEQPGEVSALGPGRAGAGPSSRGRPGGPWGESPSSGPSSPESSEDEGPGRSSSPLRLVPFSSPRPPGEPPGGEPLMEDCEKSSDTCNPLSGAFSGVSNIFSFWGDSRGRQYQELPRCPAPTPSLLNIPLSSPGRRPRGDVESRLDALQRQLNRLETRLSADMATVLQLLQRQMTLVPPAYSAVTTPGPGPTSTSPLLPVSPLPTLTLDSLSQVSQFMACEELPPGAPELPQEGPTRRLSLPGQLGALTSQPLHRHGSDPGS

Rattus norvegicus [27] = experiment: AUC (0 to 48 hrs) in Sprague-Dawley rat at 100 mg/kg, po; assay type: ADME, organism-based, Plasma; design: time < 48 hr, dose 100 mg/kg, route oral; conditions: in vivo
[28] = Plasma concentration in Lewis rat at 0.3 mg/kg, po at 24 hrs; assay type: ADME, organism-based; design: dose 0.3 mg/kg, route oral; outline: as §4
[29] = molecular target: Sphingosine 1-phosphate receptor 2 (Homo sapiens, UniProt O95136); experiment: Agonist activity at human S1P2 expressed in CHO-K1 cells coexpressing Gq/i5 assessed as intracellular calcium release by fluorimetry; assay type: functional, cell-based; outline: as §1
Chain of Sphingosine 1-phosphate receptor 2 (O95136 whole entry): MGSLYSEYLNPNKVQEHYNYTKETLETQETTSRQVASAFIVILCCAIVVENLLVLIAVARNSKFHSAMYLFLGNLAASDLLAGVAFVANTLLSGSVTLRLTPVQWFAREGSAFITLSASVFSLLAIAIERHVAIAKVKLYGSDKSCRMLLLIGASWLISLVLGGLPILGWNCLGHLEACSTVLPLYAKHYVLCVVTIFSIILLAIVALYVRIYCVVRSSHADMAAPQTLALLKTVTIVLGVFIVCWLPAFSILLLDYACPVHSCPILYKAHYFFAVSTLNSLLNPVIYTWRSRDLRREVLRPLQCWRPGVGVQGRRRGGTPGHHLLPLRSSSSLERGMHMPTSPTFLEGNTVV

Rattus norvegicus [30] = experiment: Toxicity in Sprague-Dawley rat assessed as mortality at 200 mg/kg, po administered qd for 4 days; assay type: organism-based; design: dose 200 mg/kg, route oral; conditions: in vivo, 96 h; outline: as §2
[31] = Solubility of the compound in 0.01 M aqueous HCl; assay type: physicochemical
[32] = Solubility of the compound in simulated intestinal fluid; assay type: physicochemical
[33] = Apparent permeability across pig LLC-PK1 cells; assay type: ADME, cell-based, Sus scrofa
Outline: (§6)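 Permeability across porcine proximal tubule LLC-PK1 cell monolayers; apparent permeability (Papp) and efflux ratio determined.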

[34] = molecular target: T4, Sphingosine 1-phosphate receptor 1; experiment: Agonist activity at human S1P1 expressed in U2OS cells coexpressing eGFP assessed as receptor internalization after 1 hr by microscopic analysis; assay type: functional, cell-based; outline: as §5
[35] = Solubility of the compound in phosphate buffer saline at pH 7.4; assay type: physicochemical; conditions: phosphate buffered saline
[36] = Plasma concentration in Lewis rat at 1 mg/kg, po at 24 hrs; assay type: ADME, organism-based; design: dose 1 mg/kg, route oral; conditions: Lewis, plasma; outline: as §3
[37] = Efflux ratio of apparent permeability across pig LLC-PK1 cells; assay type: ADME, cell-based, Sus scrofa; outline: as §6

solubility [31]: < 1 µg/mL
concentration at 24 h [36]: 4.9 ng/mL
solubility [32]: 23 µg/mL (≈ 55.5 µM)
Papp [33]: < 1 ×10⁻⁶ cm/s
microsomal CLint [13]: 15 µL/min/mg
Efficacy [20]: 110%
EC50 [34]: 0.068 µM
solubility [35]: < 1 µg/mL
SMILES: COc1ccccc1C(=O)NC(=O)Nc1ccc(-c2ccccc2)c(C(F)(F)F)c1
Activity (Rattus norvegicus [8]): -20%

solubility [31]: 1.1 µg/mL (≈ 2.61 µM)
concentration at 24 h [36]: 1 ng/mL
solubility [32]: 12 µg/mL (≈ 28.5 µM)
Papp [33]: 12 ×10⁻⁶ cm/s
microsomal CLint [13]: 33 µL/min/mg
efflux ratio [37]: 1.4
Efficacy [20]: 130%
EC50 [34]: 0.038 µM
solubility [35]: < 1 µg/mL
SMILES: COc1ccccc1C(=O)NC(=O)Nc1ccc(-c2nccs2)c(C(F)(F)F)c1
Activity (Rattus norvegicus [8]): -18%

The next lines start with the compound.

SMILES: COc1ccncc1C(=O)NC(=O)Nc1ccc(-c2ccccc2)c(C(F)(F)F)c1
EC50 [1]: 4.3 µM
AUC(0-t) at 48 h [2]: 3400 ng·h/mL
half-life [3]: 19 h
Activity (Rattus norvegicus [4]): Toxic
AUC(0-t) at 48 h [5]: 13000 ng·h/mL
Activity (Rattus norvegicus [6]): Toxic
Efficacy [7]: 58%
Activity (Rattus norvegicus [8]): -67%
IC50 (Cytochrome P450 2D6): > 30 µM
Activity (Rattus norvegicus [9]): Non-toxic
clearance [10]: 4.17 mL/min/kg
Activity (Rattus norvegicus [11]): Non-toxic
EC50 [12]: > 50 µM
microsomal CLint [13]: < 14 µL/min/mg
Activity (Rattus norvegicus [14]): Non-toxic
Activity (Rattus norvegicus [15]): Non-toxic
activity at 10 µM (PXR (NR1I2)): 3.7%
EC50 [16]: > 25 µM
Activity (Rattus norvegicus [17]): Toxic
concentration at 24 h [18]: 160 ng/mL
Activity (Rattus norvegicus [19]): Non-toxic
Efficacy [20]: 96%
Activity (Rattus norvegicus [21]): Dose-dependent effect
Activity (Rattus norvegicus [22]): 81%
fraction unbound [23]: 0.05
Vd [24]: 6.3 L/kg
bioavailability [25]: 140%
IC50 [26]: > 10 µM
AUC (Rattus norvegicus [27]): 350000 ng·h/mL
concentration at 24 h [28]: 17 ng/mL
EC50 [29]: > 25 µM
Activity (Rattus norvegicus [30]): Non-toxic

SMILES: COc1ccccc1C(=O)NC(=O)Nc1ccc(N2CCCCC2)c(Cl)c1
solubility [31]: 3.6 µg/mL (≈ 9.28 µM)
solubility [32]: 8.5 µg/mL (≈ 21.9 µM)
Papp [33]: < 1 ×10⁻⁶ cm/s
microsomal CLint [13]: 36 µL/min/mg
Efficacy [20]: 120%
EC50 [34]: 0.23 µM
solubility [35]: < 1 µg/mL

SMILES: COc1ccccc1C(=O)NC(=O)Nc1ccc(OCC(F)(F)F)c(C(F)(F)F)c1
solubility [31]: < 1 µg/mL
Activity (Rattus norvegicus [8]): 4%
concentration at 24 h [36]: 1 ng/mL
solubility [32]: 2.2 µg/mL (≈ 5.04 µM)
Papp [33]: < 1 ×10⁻⁶ cm/s
microsomal CLint [13]: 25 µL/min/mg
Efficacy [20]: 83%
EC50 [34]: 0.0068 µM
solubility [35]: < 1 µg/mL
